Values after ≈ are worked out from the molar mass of the structure shown.
Columns and labels:
Escherichia coli [1] = test: Antibiotic adjuvant activity against Penicillin G-treated wild type Escherichia coli ATCC 25922 assessed as bacterial growth inhibition by broth microdilution assay; format: functional
How it was run: (§1)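 Broth microdilution per CLSI M100-S23. Antibiotics spanned 0–256 µg/mL (in DMSO or water), combined with adjuvant at 20, 50 or 100 µM (in DMSO). Inoculum was a 4–6 h culture in full-strength TSB. Plates ran 12–18 h at 37 °C, each treatment in triplicate. OD590 was blank-subtracted and normalized to vehicle growth. MIC is the lowest concentration giving ≥90% inhibition.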

Escherichia coli [2] = test: Antibiotic adjuvant activity against Ampicillin-treated wild type Escherichia coli ATCC 25922 assessed as bacterial growth inhibition by broth microdilution assay; format: functional; how it was run: as §1
Escherichia coli [3] = test: Antibiotic adjuvant activity against Rifampicin-treated wild type Escherichia coli ATCC 25922 assessed as bacterial growth inhibition by broth microdilution assay; format: functional; how it was run: as §1
Escherichia coli [4] = test: Antibiotic adjuvant activity against Erythromycin-treated wild type Escherichia coli ATCC 25922 assessed as bacterial growth inhibition by broth microdilution assay; format: functional; how it was run: as §1
Escherichia coli [5] = test: Antibiotic adjuvant activity against Kanamycin-treated wild type Escherichia coli ATCC 25922 assessed as bacterial growth inhibition by broth microdilution assay; format: functional; how it was run: as §1
Escherichia coli [6] = test: Antibiotic adjuvant activity against Novobiocin-treated wild type Escherichia coli ATCC 25922 assessed as bacterial growth inhibition by broth microdilution assay; format: functional; how it was run: as §1
Pseudomonas aeruginosa [7] = test: Antibiotic adjuvant activity against Penicillin G-treated Pseudomonas aeruginosa ATCC 9027 assessed as bacterial growth inhibition by broth microdilution assay; format: functional; how it was run: as §1
Pseudomonas aeruginosa [8] = test: Antibiotic adjuvant activity against Ampicillin-treated Pseudomonas aeruginosa ATCC 9027 assessed as bacterial growth inhibition by broth microdilution assay; format: functional; how it was run: as §1
Pseudomonas aeruginosa [9] = test: Antibiotic adjuvant activity against Rifampicin-treated Pseudomonas aeruginosa ATCC 9027 assessed as bacterial growth inhibition by broth microdilution assay; format: functional; how it was run: as §1
Pseudomonas aeruginosa [10] = test: Antibiotic adjuvant activity against Erythromycin-treated Pseudomonas aeruginosa ATCC 9027 assessed as bacterial growth inhibition by broth microdilution assay; format: functional; how it was run: as §1
Pseudomonas aeruginosa [11] = test: Antibiotic adjuvant activity against Kanamycin-treated Pseudomonas aeruginosa ATCC 9027 assessed as bacterial growth inhibition by broth microdilution assay; format: functional; how it was run: as §1
Pseudomonas aeruginosa [12] = test: Antibiotic adjuvant activity against Novobiocin-treated Pseudomonas aeruginosa ATCC 9027 assessed as bacterial growth inhibition by broth microdilution assay; format: functional; how it was run: as §1
Pseudomonas aeruginosa [13] = test: Antibiotic adjuvant activity against Erythromycin-treated Pseudomonas aeruginosa ATCC 9027 assessed as fold reduction in bacterial growth inhibition by broth microdilution assay; format: functional
[14] = Drug uptake in wild type Escherichia coli ATCC 25922 assessed as drug accumulation across outer membrane; format: ADME
How it was run: (§2)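 Cells were washed twice in PBS, aliquoted and pre-shaken 10 min at 37 °C. Compound was added and incubated 10 min at 37 °C, with CFU counted before and after. Samples were spun through cold silicone oil. Supernatants were quantified by LC-MS single-ion monitoring against calibration curves.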

[15] = Drug uptake in Pseudomonas aeruginosa ATCC 9027 assessed as drug accumulation across outer membrane; format: ADME; how it was run: as §2
Escherichia coli [16] = test: Antibacterial activity against wild type Escherichia coli ATCC 25922 assessed as bacterial growth inhibition by broth microdilution assay; format: functional
Pseudomonas aeruginosa [17] = test: Antibacterial activity against Pseudomonas aeruginosa ATCC 9027 assessed as bacterial growth inhibition by broth microdilution assay; format: functional
Escherichia coli [18] = test: Antibiotic adjuvant activity against Erythromycin-treated wild type Escherichia coli ATCC 25922 assessed as fold reduction in bacterial growth inhibition by broth microdilution assay; format: functional
Escherichia coli [19] = test: Antibiotic adjuvant activity against Novobiocin-treated wild type Escherichia coli ATCC 25922 assessed as fold reduction in bacterial growth inhibition by broth microdilution assay; format: functional
Pseudomonas aeruginosa [20] = test: Antibacterial activity against Pseudomonas aeruginosa ATCC 9027 assessed as bacterial growth inhibition at 1000 ug/ml by broth microdilution assay; format: functional
Escherichia coli [21] = test: Antibacterial activity against wild type Escherichia coli ATCC 25922 assessed as bacterial growth inhibition at 100 ug/ml by broth microdilution assay; format: functional

Cl.Cl.Nc1ccc(NC(=O)CCC(=O)Nc2ccc(N)cc2)cc1
MIC (Escherichia coli [1]): 64 µg/mL
MIC (Escherichia coli [2]): 16 µg/mL
MIC (Escherichia coli [3]): 8 µg/mL
MIC (Escherichia coli [4]): 128 µg/mL
MIC (Escherichia coli [5]): 64 µg/mL
MIC (Escherichia coli [6]): 128 µg/mL
MIC (Pseudomonas aeruginosa [7]): > 256 µg/mL
MIC (Pseudomonas aeruginosa [8]): 128 µg/mL
MIC (Pseudomonas aeruginosa [9]): 16 µg/mL
MIC (Pseudomonas aeruginosa [10]): 64 µg/mL
MIC (Pseudomonas aeruginosa [11]): > 64 µg/mL
MIC (Pseudomonas aeruginosa [12]): 256 µg/mL
fold change (FC) (Pseudomonas aeruginosa [13]): 2
Drug uptake [14]: 3.3 nmol
Drug uptake [15]: 2 nmol

CC1(C)S[C@@H]2[C@H](NC(=O)Cc3ccccc3)C(=O)N2[C@H]1C(=O)O [PENICILLIN G]
MIC (Escherichia coli [16]): 64 µg/mL (≈ 191 µM)
MIC (Pseudomonas aeruginosa [17]): > 256 µg/mL

CO[C@H]1/C=C/O[C@@]2(C)Oc3c(C)c(O)c4c(O)c(c(/C=N/N5CCN(C)CC5)c(O)c4c3C2=O)NC(=O)/C(C)=C\C=C\[C@H](C)[C@H](O)[C@@H](C)[C@@H](O)[C@@H](C)[C@H](OC(C)=O)[C@@H]1C [RIFAMPIN]
MIC (Escherichia coli [16]): 8 µg/mL (≈ 9.72 µM)
MIC (Pseudomonas aeruginosa [17]): 16 µg/mL (≈ 19.4 µM)

CC1(C)S[C@@H]2[C@H](NC(=O)[C@H](N)c3ccccc3)C(=O)N2[C@H]1C(=O)O [AMPICILLIN]
MIC (Escherichia coli [16]): 16 µg/mL (≈ 45.8 µM)
MIC (Pseudomonas aeruginosa [17]): 128 µg/mL (≈ 366 µM)
Drug uptake [14]: < 0.06 nmol
Drug uptake [15]: < 0.06 nmol

NC[C@H]1O[C@H](O[C@H]2[C@H](O)[C@@H](O[C@H]3O[C@H](CO)[C@@H](O)[C@H](N)[C@H]3O)[C@H](N)C[C@@H]2N)[C@H](O)[C@@H](O)[C@@H]1O [KANAMYCIN]
MIC (Escherichia coli [16]): 64 µg/mL (≈ 132 µM)
MIC (Pseudomonas aeruginosa [17]): > 64 µg/mL

Cl.Cl.N=C(N)Nc1ccc(NC(=O)CCC(=O)Nc2ccc(NC(=N)N)cc2)cc1
MIC (Escherichia coli [1]): 64 µg/mL
MIC (Escherichia coli [2]): 16 µg/mL
MIC (Escherichia coli [3]): 8 µg/mL
MIC (Escherichia coli [4]): 64 µg/mL
MIC (Escherichia coli [5]): 64 µg/mL
MIC (Escherichia coli [6]): 64 µg/mL
MIC (Pseudomonas aeruginosa [7]): > 256 µg/mL
MIC (Pseudomonas aeruginosa [8]): 128 µg/mL
MIC (Pseudomonas aeruginosa [9]): 16 µg/mL
MIC (Pseudomonas aeruginosa [10]): 64 µg/mL
MIC (Pseudomonas aeruginosa [11]): > 64 µg/mL
MIC (Pseudomonas aeruginosa [12]): 256 µg/mL
fold change (FC) (Escherichia coli [18]): 2
fold change (FC) (Pseudomonas aeruginosa [13]): 2
fold change (FC) (Escherichia coli [19]): 2
Drug uptake [14]: 1.1 nmol
Drug uptake [15]: 1.1 nmol
inhibition at 1000 µg/mL (Pseudomonas aeruginosa [20]): 33%
inhibition at 100 µg/mL (Escherichia coli [21]): 18%

CC[C@H]1OC(=O)[C@H](C)[C@@H](O[C@H]2C[C@@](C)(OC)[C@@H](O)[C@H](C)O2)[C@H](C)[C@@H](O[C@@H]2O[C@H](C)C[C@H](N(C)C)[C@H]2O)[C@](C)(O)C[C@@H](C)C(=O)[C@H](C)[C@@H](O)[C@]1(C)O [ERYTHROMYCIN]
MIC (Escherichia coli [16]): 128 µg/mL (≈ 174 µM)
MIC (Pseudomonas aeruginosa [17]): 128 µg/mL (≈ 174 µM)

CO[C@@H]1[C@@H](OC(N)=O)[C@@H](O)[C@H](Oc2ccc3c(O)c(NC(=O)c4ccc(O)c(CC=C(C)C)c4)c(=O)oc3c2C)OC1(C)C [NOVOBIOCIN]
MIC (Escherichia coli [16]): 128 µg/mL (≈ 209 µM)
MIC (Pseudomonas aeruginosa [17]): 256 µg/mL (≈ 418 µM)

O=C(O)c1cn(C2CC2)c2cc(N3CCNCC3)c(F)cc2c1=O [CIPROFLOXACIN]
Drug uptake [14]: 2.4 nmol
Drug uptake [15]: 1.8 nmol

Cl.Cl.N=C(N)c1ccc(NC(=O)CCC(=O)Nc2ccc(C(=N)N)cc2)cc1
MIC (Escherichia coli [1]): 64 µg/mL
MIC (Escherichia coli [2]): 16 µg/mL
MIC (Escherichia coli [3]): 4 µg/mL
MIC (Escherichia coli [4]): 128 µg/mL
MIC (Escherichia coli [5]): 64 µg/mL
MIC (Escherichia coli [6]): 64 µg/mL
MIC (Pseudomonas aeruginosa [7]): > 256 µg/mL
MIC (Pseudomonas aeruginosa [8]): 128 µg/mL
MIC (Pseudomonas aeruginosa [9]): 16 µg/mL
MIC (Pseudomonas aeruginosa [10]): 64 µg/mL
MIC (Pseudomonas aeruginosa [11]): > 64 µg/mL
MIC (Pseudomonas aeruginosa [12]): 256 µg/mL
fold change (FC) (Pseudomonas aeruginosa [13]): 2
Drug uptake [14]: 1 nmol
Drug uptake [15]: 0.9 nmol

Cl.Cl.N=C(N)Nc1ccc(NC(=O)CCC(=O)Nc2ccc(N)cc2)cc1
MIC (Escherichia coli [1]): 64 µg/mL
MIC (Escherichia coli [2]): 16 µg/mL
MIC (Escherichia coli [3]): 8 µg/mL
MIC (Escherichia coli [4]): 64 µg/mL
MIC (Escherichia coli [5]): 64 µg/mL
MIC (Escherichia coli [6]): 64 µg/mL
MIC (Pseudomonas aeruginosa [7]): > 256 µg/mL
MIC (Pseudomonas aeruginosa [8]): 128 µg/mL
MIC (Pseudomonas aeruginosa [9]): 16 µg/mL
MIC (Pseudomonas aeruginosa [10]): 64 µg/mL
MIC (Pseudomonas aeruginosa [11]): > 64 µg/mL
MIC (Pseudomonas aeruginosa [12]): 256 µg/mL
fold change (FC) (Escherichia coli [18]): 2
fold change (FC) (Pseudomonas aeruginosa [13]): 2
Drug uptake [14]: 1.3 nmol
Drug uptake [15]: 0.3 nmol
